Experimental data from ChEMBL document CHEMBL2086281, “Design, synthesis and 3D-QSAR analysis of novel 2-hydrazinyl-4-morpholinothieno[3,2-d]pyrimidine derivatives as potential antitumor agents” (Eur J Med Chem, 2012).

How the values were obtained:
NCI-H460 = experiment: Cytotoxicity against human H460 cells assessed as growth inhibition after 72 hrs by MTT assay; assay type: functional, cell-based; details: NCI-H460, 72 h
Outline: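 Cells grown in MEM with 10% FBS. About 4×10^3 cells/well were pre-incubated for 24 h at 37 °C in 5% CO₂, then exposed to compound at the indicated final concentrations for 72 h. MTT was added to 5 µg/mL final for 4 h at 37 °C. IC50 is the mean of three determinations.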

HT-29 = experiment: Cytotoxicity against human HT-29 cells assessed as growth inhibition after 72 hrs by MTT assay; assay type: functional, cell-based; details: HT-29, 72 h
Outline: (§1)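 Cells grown in MEM with 10% FBS. About 4×10^3 cells/well were pre-incubated for 24 h at 37 °C in 5% CO₂, then exposed to compound at the indicated final concentrations for 72 h. MTT was added to 5 µg/mL final for 4 h at 37 °C. Formazan was dissolved in DMSO and read at 492 nm, with 630 nm as reference. IC50 is the mean of three determinations.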

MDA-MB-231 = experiment: Cytotoxicity against human MDA-MB-231 cells assessed as growth inhibition after 72 hrs by MTT assay; assay type: functional, cell-based; details: MDA-MB-231, 72 h; outline: as §1
[1] = Cytotoxicity against human U87MG cells assessed as growth inhibition after 72 hrs by MTT assay; assay type: functional, cell-based, U-87MG ATCC; details: U-87 MG; outline: as §1
NCI-H1975 = experiment: Cytotoxicity against human NCI-H1975 cells assessed as growth inhibition after 72 hrs by MTT assay; assay type: functional, cell-based; details: NCI-H1975, 72 h; outline: as §1

| SMILES | IC50 (NCI-H460; read-out: IC50) [µM] | IC50 (HT-29) [µM] | IC50 (MDA-MB-231) [µM] | IC50 (NCI-H460; read-out: pIC50 (converted)) [µM] | IC50 [1] [µM] | IC50 (NCI-H1975) [µM] |
| --- | --- | --- | --- | --- | --- | --- |
| NNc1nc(N2CCOCC2)c2sccc2n1 | 42.2 | 23.4 | 63.8 | – | – | – |
| CC(C)(O)c1cc2nc(NN)nc(N3CCOCC3)c2s1 | 29.7 | 56.2 | > 100 | – | – | – |
| C(=N\Nc1nc(N2CCOCC2)c2sccc2n1)/c1cn(Cc2ccccc2)c2ccccc12 | 1.41 | 4.7 | 12.4 | 1.41 | > 100 | 42.7 |
| Clc1ccccc1Cn1cc(/C=N/Nc2nc(N3CCOCC3)c3sccc3n2)c2ccccc21 | 3.98 | > 100 | > 100 | 3.98 | – | – |
| Clc1cccc(Cn2cc(/C=N/Nc3nc(N4CCOCC4)c4sccc4n3)c3ccccc32)c1 | 0.54 | 2.98 | 9.74 | 0.537 | 5.96 | > 100 |
| Clc1ccc(Cn2cc(/C=N/Nc3nc(N4CCOCC4)c4sccc4n3)c3ccccc32)cc1 | 0.36 | 5.76 | 2.7 | 0.355 | 15.6 | – |
| Fc1ccccc1Cn1cc(/C=N/Nc2nc(N3CCOCC3)c3sccc3n2)c2ccccc21 | 0.86 | 3.28 | 9.24 | 0.871 | 22.6 | > 100 |
| Fc1ccc(Cn2cc(/C=N/Nc3nc(N4CCOCC4)c4sccc4n3)c3ccccc32)cc1 | 0.41 | 1.79 | 12.3 | 0.407 | 8.83 | > 100 |
| N#Cc1cccc(Cn2cc(/C=N/Nc3nc(N4CCOCC4)c4sccc4n3)c3ccccc32)c1 | 0.34 | 4.86 | 2 | 0.347 | 9.68 | – |
| N#Cc1ccc(Cn2cc(/C=N/Nc3nc(N4CCOCC4)c4sccc4n3)c3ccccc32)cc1 | 1.62 | 25.5 | > 100 | 1.62 | – | – |
| Clc1ccc(Cn2cc(/C=N/Nc3nc(N4CCOCC4)c4sccc4n3)c3ccccc32)c(Cl)c1 | 5.77 | 46.5 | > 100 | 5.75 | – | – |
| Clc1cccc(Cl)c1Cn1cc(/C=N/Nc2nc(N3CCOCC3)c3sccc3n2)c2ccccc21 | 10.4 | 35.4 | 20.5 | 10.5 | – | – |
| Clc1ccc(Cn2cc(/C=N/Nc3nc(N4CCOCC4)c4sccc4n3)c3ccccc32)cc1Cl | 0.74 | 16.2 | > 100 | 0.741 | > 100 | > 100 |
| Cc1ccc(Cn2cc(/C=N/Nc3nc(N4CCOCC4)c4sccc4n3)c3ccccc32)cc1 | 0.83 | 3.31 | 9.73 | 0.832 | 4.97 | 33.1 |
| CC(C)(C)c1ccc(Cn2cc(/C=N/Nc3nc(N4CCOCC4)c4sccc4n3)c3ccccc32)cc1 | 0.38 | 1.69 | 1.43 | 0.38 | 11.2 | 8 |
| FC(F)(F)c1cccc(Cn2cc(/C=N/Nc3nc(N4CCOCC4)c4sccc4n3)c3ccccc32)c1 | 0.52 | 1.68 | 83.8 | 0.525 | 4.84 | 2.79 |
| C(=N\Nc1nc(N2CCOCC2)c2sccc2n1)/c1nc2ccccc2n1Cc1ccccc1 | 25.6 | 1.08 | 21.3 | 25.7 | – | – |

| SMILES | IC50 (NCI-H460; read-out: IC50) [µM] | IC50 (HT-29) [µM] | IC50 (MDA-MB-231) [µM] | IC50 (NCI-H460; read-out: pIC50 (converted)) [µM] | IC50 [1] [µM] | IC50 (NCI-H1975) [µM] |
| --- | --- | --- | --- | --- | --- | --- |
| Clc1ccccc1Cn1c(/C=N/Nc2nc(N3CCOCC3)c3sccc3n2)nc2ccccc21 | 79.4 | 0.4 | > 100 | 79.4 | – | – |
| Clc1cccc(Cn2c(/C=N/Nc3nc(N4CCOCC4)c4sccc4n3)nc3ccccc32)c1 | 4.56 | 1.01 | 37.7 | 4.57 | – | – |
| Clc1ccc(Cn2c(/C=N/Nc3nc(N4CCOCC4)c4sccc4n3)nc3ccccc32)cc1 | 2.6 | 0.77 | 13.9 | 2.63 | 13.4 | – |
| CC(C)(C)c1ccc(Cn2c(/C=N/Nc3nc(N4CCOCC4)c4sccc4n3)nc3ccccc32)cc1 | 3.62 | 4.18 | 8.17 | 3.63 | – | – |
| Clc1cccc(Cn2c(/C=N/Nc3nc(N4CCOCC4)c4sccc4n3)nc3ccccc32)c1Cl | 37.1 | 6.46 | > 100 | 37.2 | – | – |
| CC(C)(O)c1cc2nc(N/N=C/c3cn(Cc4cccc(Cl)c4)c4ccccc34)nc(N3CCOCC3)c2s1 | 0.84 | 0.87 | 3.22 | 0.832 | 8.91 | 23.8 |
| CC(C)(O)c1cc2nc(N/N=C/c3cn(Cc4ccc(Cl)cc4)c4ccccc34)nc(N3CCOCC3)c2s1 | 0.55 | 0.87 | 5.14 | 0.55 | 7.43 | 33.8 |
| CC(C)(O)c1cc2nc(N/N=C/c3cn(Cc4ccccc4F)c4ccccc34)nc(N3CCOCC3)c2s1 | 1.1 | 1.05 | 1.66 | 1.1 | 3.92 | 15.6 |
| CC(C)(O)c1cc2nc(N/N=C/c3cn(Cc4cccc(F)c4)c4ccccc34)nc(N3CCOCC3)c2s1 | 0.42 | 0.38 | 7.2 | 0.427 | 7.82 | 19.7 |
| CC(C)(O)c1cc2nc(N/N=C/c3cn(Cc4ccc(F)cc4)c4ccccc34)nc(N3CCOCC3)c2s1 | 1.1 | 1.01 | 1.53 | 1.1 | – | – |
| CC(C)(O)c1cc2nc(N/N=C/c3cn(Cc4cccc(C#N)c4)c4ccccc34)nc(N3CCOCC3)c2s1 | 0.36 | 1.39 | 5.61 | 0.363 | 6.64 | – |
| CC(C)(O)c1cc2nc(N/N=C/c3cn(Cc4ccc(C#N)cc4)c4ccccc34)nc(N3CCOCC3)c2s1 | 4.53 | 2.54 | 6.31 | 4.57 | – | – |
| CC(C)(O)c1cc2nc(N/N=C/c3cn(Cc4ccc(Cl)cc4Cl)c4ccccc34)nc(N3CCOCC3)c2s1 | 8.9 | 5.38 | > 100 | 8.91 | – | – |
| CC(C)(O)c1cc2nc(N/N=C/c3cn(Cc4c(Cl)cccc4Cl)c4ccccc34)nc(N3CCOCC3)c2s1 | 4.03 | 3.36 | 62.1 | 4.07 | – | – |
| CC(C)(O)c1cc2nc(N/N=C/c3cn(Cc4cccc(Cl)c4Cl)c4ccccc34)nc(N3CCOCC3)c2s1 | 7.22 | 3.7 | > 100 | 7.24 | – | – |
| COc1cc(/C=N/Nc2nc(N3CCOCC3)nc(N3CCOCC3)n2)cc(OC)c1O | 9.2 | 20.2 | > 100 | – | – | – |
| C=CCc1cccc(/C=N/NC(=O)CN2CCN(Cc3ccccc3)CC2)c1O [PAC-1] | 3.57 | 0.97 | 6.11 | – | – | – |
